According to ChEMBL document CHEMBL1159017, “Akuammine and dihydroakuammine, two indolomonoterpene alkaloids displaying affinity for opioid receptors” (J Nat Prod, 1992):

Experiments:
[1] = biological target: Delta-type opioid receptor (Rattus norvegicus, UniProt P33533); test: Displacement of [3H]pCl-DPDP from delta opioid receptor in rat central nervous system membrane; type: tissue-based
How it was run: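 Rat CNS membranes incubated with 1 nM [3H]-pCl-DPDP-enkephalin for 270 min at 20°. Bound and free ligand separated by rapid filtration; radioactivity counted by beta scintillation. Nonspecific binding set with 10^-5 M unlabelled DPDP-enkephalin (specific >70%). IC50 (half-maximal displacement, molar) obtained from displacement curves.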

Mu-type opioid receptor = Mu-type opioid receptor (Rattus norvegicus, UniProt P33535); test: Displacement of [3H]DAMGO from mu opioid receptor in rat central nervous system membrane; type: tissue-based
How it was run: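 Rat CNS membranes incubated with 1 nM [3H]-DAGO for 60 min at 20°. Bound and free radioligand separated by rapid filtration, then beta-scintillation counting. Specific binding defined with 10^-5 M unlabelled DAGO (>70%). IC50 (molar concentration giving half-maximal displacement) calculated from displacement curves.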

[2] = Displacement of [3H]U69593 from kappa opioid receptor in guinea pig cerebellum membrane; type: cell membranes, Cavia porcellus
How it was run: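 Guinea pig cerebellum homogenate incubated with 1.5 nM [3H]-U 69593 for 60 min at 20°. Rapid filtration, then beta-scintillation counting. Specific binding defined with 10^-5 M U50488H (>70%). IC50, the molar concentration giving half-maximal displacement, derived from displacement curves.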

Sequence of Delta-type opioid receptor (P33533 whole entry): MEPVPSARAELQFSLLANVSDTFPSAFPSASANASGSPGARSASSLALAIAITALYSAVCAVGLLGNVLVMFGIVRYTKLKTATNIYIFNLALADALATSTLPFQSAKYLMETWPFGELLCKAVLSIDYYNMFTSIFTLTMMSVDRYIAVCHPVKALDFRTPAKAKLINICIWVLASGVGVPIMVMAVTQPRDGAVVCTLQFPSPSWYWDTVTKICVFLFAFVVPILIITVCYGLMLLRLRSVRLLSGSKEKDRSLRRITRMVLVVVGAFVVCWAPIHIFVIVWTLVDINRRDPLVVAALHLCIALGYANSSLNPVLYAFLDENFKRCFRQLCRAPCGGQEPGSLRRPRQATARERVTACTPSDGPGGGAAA
Sequence of Mu-type opioid receptor (P33535 whole entry): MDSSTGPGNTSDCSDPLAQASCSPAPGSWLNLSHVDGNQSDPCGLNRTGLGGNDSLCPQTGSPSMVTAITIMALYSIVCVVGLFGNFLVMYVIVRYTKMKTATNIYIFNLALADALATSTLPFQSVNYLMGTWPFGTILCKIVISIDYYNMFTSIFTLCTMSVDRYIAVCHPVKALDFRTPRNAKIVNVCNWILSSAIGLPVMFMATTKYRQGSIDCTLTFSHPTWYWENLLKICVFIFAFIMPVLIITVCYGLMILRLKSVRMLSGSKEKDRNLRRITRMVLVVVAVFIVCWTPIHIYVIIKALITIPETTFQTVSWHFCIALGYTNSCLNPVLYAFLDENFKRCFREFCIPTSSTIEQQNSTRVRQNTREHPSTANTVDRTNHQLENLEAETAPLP

CN1CC[C@@]2(C)c3cc(O)ccc3N(C)[C@@H]12
IC50 [1]: 10 µM
IC50 (Mu-type opioid receptor): 0.3 µM
IC50 [2]: 0.3 µM

C/C=C1/CN2CC[C@@]34c5cc(O)ccc5N(C)[C@]35OC[C@@]4(C(=O)OC)[C@@H]1C[C@H]25 [AKUAMMINE]
IC50 [1]: 20 µM
IC50 [2]: 4 µM

C/C=C1/CN2CC[C@@]34c5cc(O)ccc5N(C)[C@@]23CC[C@H]1[C@@]4(CO)C(=O)OC [DIHYDROAKUAMMINE]
IC50 [1]: > 100 µM
IC50 (Mu-type opioid receptor): 6 µM
IC50 [2]: 20 µM
